# Data: ChEMBL document CHEMBL3526116, “Toxicological evaluation of acyl glucuronides of nonsteroidal anti-inflammatory drugs using human embryonic kidney 293 cells stably expressing human UDP-glucuronosyltransferase and human hepatocytes” (Drug Metab Dispos, 2011)
# Columns and labels:
# [1] = target: T1, UDP-glucuronosyltransferase 1A3 (Homo sapiens, UniProt P35503); assay: Activity of human UGT1A3 expressed in HEK293 cells assessed as enzyme-mediated compound formation per 2 x 10^5 cells treated with naproxen at 1 mM measured at 24 hrs by LC-MS/MS analysis; assay type: ADME, cell-based; conditions: hek293, 24 h, 1000 µM
# T1 sequence (P35503 whole entry): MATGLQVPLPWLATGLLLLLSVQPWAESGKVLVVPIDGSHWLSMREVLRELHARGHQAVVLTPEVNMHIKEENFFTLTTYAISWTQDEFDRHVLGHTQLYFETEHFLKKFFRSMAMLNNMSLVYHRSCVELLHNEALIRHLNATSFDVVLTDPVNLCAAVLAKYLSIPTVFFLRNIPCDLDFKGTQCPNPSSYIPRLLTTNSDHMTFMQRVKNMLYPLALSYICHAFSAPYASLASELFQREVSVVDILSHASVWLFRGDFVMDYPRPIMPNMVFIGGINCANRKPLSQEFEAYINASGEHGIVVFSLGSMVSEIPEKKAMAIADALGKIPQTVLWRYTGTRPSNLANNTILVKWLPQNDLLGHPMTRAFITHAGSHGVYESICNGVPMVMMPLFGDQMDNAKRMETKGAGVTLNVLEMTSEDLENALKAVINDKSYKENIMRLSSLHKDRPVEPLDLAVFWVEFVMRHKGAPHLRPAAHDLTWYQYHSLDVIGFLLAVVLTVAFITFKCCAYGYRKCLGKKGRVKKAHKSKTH
# Method in brief: (§1)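 HEK293 stably expressing human UGT1A3 (G418-selected), 2 x 10^5 cells/well in 1 mL DMEM with 0.5% FBS, exposed immediately to drug for 6, 12 or 24 h; DMSO ≤0.1% final. Cells and medium separated by centrifugation, cell fraction resuspended in PBS; aliquots mixed 1:1 with methanol/acetic acid (100:1), spun, supernatant analysed by LC-MS/MS. Triplicate determinations, mean ± SD.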
# [2] = Drug level in cell culture medium treated with naproxen at 1 mM measured at 6 hrs by LC-MS/MS analysis in absence of acyl glucuronidation inhibitor (-)-borneol; assay type: physicochemical; conditions: 1000 µM
# [3] = Drug level in cell culture medium treated with naproxen at 1 mM measured at 6 hrs by LC-MS/MS analysis in presence of acyl glucuronidation inhibitor (-)-borneol; assay type: physicochemical; conditions: 1000 µM
# Nucleic Acid = assay: Ratio of drug level in human hepatocytes to HEK293 cells expressing UGT1A3 treated with naproxen at 1 mM; assay type: ADME, cell-based, Hepatocyte; conditions: 1000 µM
# Method in brief: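 Acyl glucuronide in cell fraction (pmol/2 x 10^5 cells) by LC-MS/MS after 6 h exposure in human hepatocytes without (-)-borneol, set against HEK/UGT1A3 cells (2 x 10^5 cells/well, DMEM with 0.5% FBS) exposed to the same drug level; cells pelleted at 3000 x g, resuspended in PBS, extracted with methanol/acetic acid.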
# [4] = target: T1, UDP-glucuronosyltransferase 1A3; assay: Activity of human UGT1A3 expressed in HEK293 cells assessed as enzyme-mediated compound formation in cell culture medium treated with naproxen at 1 mM measured at 6 to 24 hrs by LC-MS/MS analysis; assay type: ADME, cell-based; conditions: hek293, 1000 µM; method in brief: as §1
# [5] = target: T1, UDP-glucuronosyltransferase 1A3; assay: Activity of human UGT1A3 expressed in HEK293 cells assessed as enzyme-mediated compound formation in cell culture medium treated with naproxen at 1 mM by LC-MS/MS analysis; assay type: ADME, cell-based; conditions: hek293, 1000 µM, TDE = time-dependent effect; method in brief: as §1
# Hepatocyte [6] = assay: Drug level in human hepatocytes assessed per 2 x 10^5 cells treated with naproxen at 1 mM measured at 6 hrs by LC-MS/MS analysis in presence of acyl glucuronidation inhibitor (-)-borneol; assay type: ADME, cell-based; conditions: 1000 µM
# Hepatocyte [7] = assay: Drug level in human hepatocytes assessed per 2 x 10^5 cells treated with naproxen at 1 mM measured at 6 hrs by LC-MS/MS analysis in absence of acyl glucuronidation inhibitor (-)-borneol; assay type: ADME, cell-based; conditions: 1000 µM
compound,measurement,setting,value
COc1ccc2cc([C@H](C)C(=O)O[C@@H]3O[C@H](C(=O)O)[C@@H](O)[C@H](O)[C@H]3O)ccc2c1,Drug metabolism,[1],4.5 pmol
same,Drug metabolism,[2],1323.9 pmol/mL
same,Drug metabolism,[3],393.7 pmol/mL
same,Ratio,Nucleic Acid,6
same,Drug metabolism,[4],137 pmol/mL
same,Drug metabolism,[5],tde
same,Drug metabolism,Hepatocyte [6],10.3 pmol
same,Drug metabolism,Hepatocyte [7],33.6 pmol
